The source of these data is ChEMBL document CHEMBL4152245, “Design, synthesis and biological evaluation of benzo[cd]indol-2(1H)-ones derivatives as BRD4 inhibitors” (Eur J Med Chem, 2018).

Structures are written as SMILES. Calls of active or inactive are those of the source. The rule behind the calls is not given here.

Data set [1] deals with T1, Bromodomain-containing protein 4 (Homo sapiens, UniProt O60885). Description: Binding affinity to His-tagged BRD4 bromodomain-1 (unknown origin) expressed in Escherichia coli BL21(DE3) assessed as change in melting temperature at 100 uM by SYPRO orange dye based thermal shift assay. A digest of the protocol:
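Buffer of 20 mM HEPES pH 7.4, 100 mM NaCl and 1 mM DTT, with 5× SYPRO Orange and 5 µM BRD4_BD1. Compound at 100 µM or 0.5% DMSO, DMSO matched across wells. Heated at 2.5 °C/min from 25 to 95 °C. Tm compared with the DMSO control.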

The target of data set [2] is T1, Bromodomain-containing protein 4. Description: Inhibition of His-tagged BRD4 bromodomain-1 (unknown origin) expressed in Escherichia coli BL21(DE3) using SGRGK(Ac)-GG-K(Ac)-GLG-K(Ac)-GGA-K(Ac)-RHRKVGG-K-Biotin as substrate preincubated for 15 mins followed by substrate addition measured after 10 mins by Alphascreen assay. A digest of the protocol:
(§1)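 His-tagged BRD4_BD1 purified by Ni-NTA, anion exchange and gel filtration, tag retained. Assay buffer: 20 mM HEPES pH 7.4, 0.1% BSA, 0.01% Triton X-100, 1 mM DTT. Protein preincubated with compound 15 min at room temperature, biotinylated tetra-acetyl peptide added for 10 min, then streptavidin donor and nickel chelate acceptor beads for 60 min. Compounds screened at 20 and 5 µM; IC50 from three independent experiments.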

For data set [3] the target is unchanged. Description: Inhibition of His-tagged BRD4 bromodomain-1 (unknown origin) expressed in Escherichia coli BL21(DE3) at 20 uM using SGRGK(Ac)-GG-K(Ac)-GLG-K(Ac)-GGA-K(Ac)-RHRKVGG-K-Biotin as substrate preincubated for 15 mins followed by substrate addition measured after 10 mins by Alphascreen assay relative to control. The method in brief: as §1
In general terms: Bead proximity is the source of the signal in Alpha formats.

The target is the same in data set [4]. Description: Inhibition of BRD4 in human MV4-11 cells assessed as downregulation of CDK6 mRNA expression after 6 hrs by RT-PCR analysis. The format is cell-based. The method in brief:
(§2)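 MV4-11 cells at 5×10⁵/mL treated 6 h with various compound concentrations or DMSO. c-Myc, Bcl-2 and CDK6 transcripts quantified by qRT-PCR, normalized to B2M by the ΔΔCt method.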

Data set [5] shares this target. Description: Inhibition of BRD4 in human MV4-11 cells assessed as downregulation of Bcl2 mRNA expression after 6 hrs by RT-PCR analysis. The format is cell-based. A digest of the protocol: as §2
For data set [6] the target is unchanged. Description: Inhibition of His-tagged BRD4 bromodomain-1 (unknown origin) expressed in Escherichia coli BL21(DE3) at 5 uM using SGRGK(Ac)-GG-K(Ac)-GLG-K(Ac)-GGA-K(Ac)-RHRKVGG-K-Biotin as substrate preincubated for 15 mins followed by substrate addition measured after 10 mins by Alphascreen assay relative to control. The method in brief:
as §1

The target is the same in data set [7]. Description: Inhibition of BRD4 in human MV4-11 cells assessed as downregulation of c-MYC protein expression after 6 hrs by Western blot analysis. The format is cell-based. A digest of the protocol: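 MV4-11 cells at 5×10⁵/mL treated 6 h with various compound concentrations or DMSO. Immunoblotted with anti-c-Myc (1:1000, 4 °C overnight), then anti-rabbit secondary (1:10000, 1 h, room temperature).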
For orientation: Immunoblotting shows a protein as a band on a membrane.

Data set [8] has the same target. Description: Inhibition of BRD4 in human MV4-11 cells assessed as downregulation of c-MYC mRNA expression after 6 hrs by RT-PCR analysis. Format: cell-based. A digest of the protocol:
as §2

For data set [9] the target is unchanged. Description: Inhibition of BRD4 (unknown origin) by Alphascreen assay. A digest of the protocol:
as §1

Data set [10] relates to MV4-11. Description: Cell cycle arrest in human MV4-11 cells assessed as accumulation at G2-phase at 10 uM after 24 hrs by propidium iodide staining based flow cytometry (reference value: 7.76 to 8.93%). The format is functional. In general terms: In flow cytometry, cells or beads pass a laser one at a time.
For data set [11], the system named is MV4-11. Description: Antiproliferative activity against human MV4-11 cells after 72 hrs by CellTiter-Glo luminescent assay. The format is functional, cell-based. The conditions noted are these: MV4-11, 72 h. The method in brief:
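MV4-11 cells in RPMI 1640 with 10% FBS and 1% penicillin/streptomycin, seeded at 1×10⁵/mL. Compounds or DMSO added about 1 h later, then incubated 72 h. Viability read by CellTiter-Glo luminescence. Each dilution point run in triplicate, averaged, and fitted for IC50.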

The subject of data set [12] is MV4-11. Description: Cell cycle arrest in human MV4-11 cells assessed as accumulation at S-phase at 5 uM after 24 hrs by propidium iodide staining based flow cytometry (reference value: 28.91 to 29.71%). Format: functional.
Data set [13] deals with MV4-11. Description: Cell cycle arrest in human MV4-11 cells assessed as accumulation at G1-phase at 5 uM after 24 hrs by propidium iodide staining based flow cytometry (reference value: 61.39 to 63.23%). Format: functional.
The test system of data set [14] is MV4-11. Description: Cell cycle arrest in human MV4-11 cells assessed as accumulation at S-phase at 20 uM after 24 hrs by propidium iodide staining based flow cytometry (reference value: 28.91 to 29.71%). Format: functional.
For data set [15], the system named is MV4-11. Description: Cell cycle arrest in human MV4-11 cells assessed as accumulation at G1-phase after 24 hrs by propidium iodide staining based flow cytometry. Format: functional.
In data set [16] the test system is MDA-MB-231. Description: Antiproliferative activity against human MDA-MB-231 cells after 72 hrs by CellTiter-Glo luminescent assay. Format: functional, cell-based. The method in brief: (§3)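 HUV-EC-C, MRC5, RPTEC, A549, MDA-MB-231 and 22Rv1 cells seeded at 3×10⁴/mL and exposed to serially diluted compounds or DMSO. Viability read by CellTiter-Glo luminescence. Each dilution point run in triplicate, averaged, and fitted.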

Data set [17] relates to MV4-11. Description: Cell cycle arrest in human MV4-11 cells assessed as accumulation at G2-phase at 20 uM after 24 hrs by propidium iodide staining based flow cytometry (reference value: 7.76 to 8.93%). Format: functional.
Data set [18] concerns RPTEC. Description: Antiproliferative activity against human RPTEC cells after 72 hrs by CellTiter-Glo luminescent assay. Format: cell-based. A digest of the protocol: as §3
The test system of data set [19] is MV4-11. Description: Cell cycle arrest in human MV4-11 cells assessed as accumulation at G2-phase at 5 uM after 24 hrs by propidium iodide staining based flow cytometry (reference value: 7.76 to 8.93%). Format: functional.
Data set [20] concerns MV4-11. Description: Cell cycle arrest in human MV4-11 cells assessed as accumulation at G1-phase at 20 uM after 24 hrs by propidium iodide staining based flow cytometry (reference value: 61.39 to 63.23%). The format is functional.
Data set [21] deals with MRC5. Description: Antiproliferative activity against human MRC5 cells after 72 hrs by CellTiter-Glo luminescent assay. Format: cell-based. As to conditions: mrc5, 72 h. The method in brief: as §3
In data set [22] the test system is MV4-11. Description: Cell cycle arrest in human MV4-11 cells assessed as accumulation at S-phase at 10 uM after 24 hrs by propidium iodide staining based flow cytometry (reference value: 28.91 to 29.71%). Format: functional.
Data set [23] concerns CWR22R. Description: Antiproliferative activity against human 22Rv1 cells after 72 hrs by CellTiter-Glo luminescent assay. Format: functional, cell-based. A digest of the protocol: as §3
For data set [24], the system named is A549. Description: Antiproliferative activity against human A549 cells after 72 hrs by CellTiter-Glo luminescent assay. The format is functional, cell-based. A digest of the protocol:
as §3

Data set [25] relates to HUVEC. Description: Antiproliferative activity against HUVEC after 72 hrs by CellTiter-Glo luminescent assay. Format: cell-based. The conditions noted are these: human. A digest of the protocol: as §3
The subject of data set [26] is MV4-11. Description: Cell cycle arrest in human MV4-11 cells assessed as accumulation at G1-phase at 10 uM after 24 hrs by propidium iodide staining based flow cytometry (reference value: 61.39 to 63.23%). The format is functional.

The term ΔTm denotes the shift of the melting midpoint relative to a reference. The IC50 is the concentration that inhibits the measured activity by half. Usually inhibition stands for the percentage by which the read-out fell short of the control. As for `CCN1C(=O)c2cccc3c(S(=O)(=O)N4CCC[C@@H]4C(=O)NN)ccc1c23`, the ΔTm in data set [1] was 7.8 °C. In addition, in data set [2], the IC50 is 1020 nM. The inhibition was 100% in data set [3]; “Dose-dependent effect” in [4]; “Dose-dependent effect” in [5]; 93% in [6]; “Dose-dependent effect” in data set [7]; “Dose-dependent effect” in [8].

For the compound `CCN1C(=O)c2cccc3c(S(=O)(=O)NCCO)ccc1c23`, the ΔTm in data set [1] was found to be 13.2 °C. Moreover, half-maximal inhibition in data set [2] (IC50) required 1550 nM. Also, the results for the inhibition in data set [3] and in [6] were 100% and 98%, respectively.

Compound `Cc1sc2c(c1C)C(c1ccc(Cl)cc1)=C[C@@H](CC(=O)OC(C)(C)C)c1nnc(C)n1-2` had an IC50 in data set [9] of 77 nM.

As to `CCN1C(=O)c2cccc3c(S(=O)(=O)N4CCCC4)ccc1c23`, the ΔTm in data set [1] is 3.4 °C. Moreover, the Activity in data set [10] is 4%; in data set [12], 21.52%; in [13], 73%; in [14], 9.88%; in data set [15], “Dose-dependent effect”; in [17], 2.9%. Moreover, the Activity entry in data set [18] was “Non-Toxic”; in data set [19], 5.47%; in data set [20], 87.22%; in [21], “Non-Toxic”; in [22], 15.95%; in data set [25] it was “Non-Toxic”. The Activity in data set [26] is 80.04%. For the same compound, the figures for the half-inhibitory concentration (IC50) in data set [2] and in data set [11] were 6830 nM and 11700 nM, respectively. For the same compound, the inhibition in data set [3] is 99%; in data set [4], “Dose-dependent effect”; in [5], “Dose-dependent effect”; in data set [6] it was 59%; in data set [7], “Dose-dependent effect”; in data set [8], “Dose-dependent effect”. The result in data set [16], in data set [23] and in [24] was Active.

`CCN1C(=O)c2cccc3c(S(=O)(=O)N4CCC[C@@H]4C(=O)O)ccc1c23`: the ΔTm in data set [1] was found to be 10.5 °C. Besides, the IC50 in [2] is 3020 nM. The inhibition in [3] was 98%; in [4], “Dose-dependent effect”; in data set [5], “Dose-dependent effect”; in data set [6], 66%; in data set [7] it was “Dose-dependent effect”; in data set [8], “Dose-dependent effect”.
